Experimental data taken from article PMC7579299 (Anti-Inflammatory & Anti-Allergy Agents in Medicinal …, 2020).

What was measured:
[1] = system: Human Red Blood Cell (HRBC) membrane; test: HRBC membrane stabilization method; format: cell-based
In short: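 Human red blood cell membrane stabilization assay, run in quadruplicate with diclofenac as reference. Hemolysis in distilled water was taken as 100%. Protection was calculated as % inhibition of hemolysis = 100 × (OD control − OD sample)/OD control.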

[2] = system: MCF-7 (human breast cancer); test: Anticancer MTT assay, breast cancer cells; format: cell-based
In short: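 MCF-7 cells grown in DMEM with 10% FBS, penicillin and streptomycin at 37°C in 5% CO₂. About 5000 cells/well were exposed to test compound at 50-500 µg/mL (1 mg/ml DMSO working solution, 0.45-micron filtered) for 24, 48 or 72 h. MTT was added for 2 h, then lysis buffer for 4 h, and A570 was read. Viability = mean OD/control OD × 100.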

Row | SMILES | IC50 ([1]; Homo sapiens, Erythrocyte, read-out: HRBC membrane protection IC50) | HRBC membrane average protection ([1]; n=4) | Relative percentage activity (anticancer) [2]
1 | O=C(O)Cc1ccccc1Nc1c(Cl)cccc1Cl [Diclofenac] | 150 nM | 82.15% | 
2 | COc1cccc2c1C(=O)c1c(O)c3c(c(O)c1C2=O)C[C@@](O)(C(=O)CO)C[C@@H]3O[C@H]1C[C@H](N)[C@H](O)[C@H](C)O1 [Doxorubicin] |  |  | 89.47 ± 2.87%
